Measurements of several laboratories.
Protocols differ between the studies behind these lines.
Read-out: cell growth or viability

Compound | cell line | technique | concentration | time | measurement | value
C=C(C)[C@@H]1CC[C@@H](C)C[C@H]1OCc1ccc(OC)cc1 | MCF7 | MTT | 30 µM | 72 h | inhibition | 37.7%
O=C(Nc1ccc(Oc2nnc(-c3ccc(Cl)cc3)c3ccccc23)cc1)c1cccc([N+](=O)[O-])c1 | MCF7 | MTT | 2.5 µM | 24 h | viability | 4.87%
COc1cc2c3c(n(CCCNC(C)C)c(=O)c2cc1OC)-c1nc2c(cc1C3=O)OCO2 | AMO1 | MTS |  | 72 h | IC50 | 317 nM
CC(=O)c1nn(-c2ccc(C)cc2)/c(=N/N=C(\C)c2ccc(NC(=O)c3ccccc3)cc2)s1 | MCF7 | MTT | 1.25 µM |  | viability | 5.3%
CCNCCCn1c2c(c3cc(OC)c(OC)cc3c1=O)C(=O)c1cc3c(nc1-2)OCO3 | AMO1 | MTS |  | 72 h | IC50 | 184 nM
Cc1c(C(=O)O)ccc2c3n(nc12)[C@@H]1[C@H](C3)N(CC2CC2)[C@@]2(C(=O)Nc3cc(Cl)ccc32)[C@H]1c1cccc(Cl)c1F | A204 |  |  |  | GI50 | 0.28 nM
C[C@@H]1CC[C@@H]([C@](C)(O)CNCc2cccc(F)c2)[C@H](OCc2ccccc2)C1 | MCF7 | MTT | 30 µM | 72 h | inhibition | 95.6%
Cc1noc2c1-c1ccccc1C(c1ccc(Cl)cc1)=N[C@H]2CC(N)=O | NOMO-1 | ATP luminescence |  | 72 h | IC50 | 387 nM
C=C(F)C(=O)N1CCN(c2nc(OC[C@@H]3CCCN3C)nc3c2CCN(c2cccc4cccc(Cl)c24)C3)C[C@@H]1CC#N | NCI-H441 | ATP luminescence |  |  | IC50 | 3400 nM
COc1cc2c3c(n(CCCNCCO)c(=O)c2cc1OC)-c1nc2c(cc1C3=O)OCO2 | THP-1 | MTS |  | 72 h | IC50 | 300 nM
CCOC(=O)c1nn(-c2cccc(Cl)c2)/c(=N/N=C(\C)c2ccc(NC(=O)c3ccccc3)cc2)s1 | MCF7 | MTT | 10 µM |  | viability | 2.41%
C[C@@H]1CC[C@@H]([C@@](O)(CNCc2cccc3ccccc23)COCc2ccccc2)[C@H](OCc2ccccc2)C1 | MCF7 | MTT | 30 µM | 72 h | inhibition | 90.7%
CC(=O)c1nn(-c2ccccc2Cl)/c(=N/N=C(\C)c2ccc(NC(=O)c3ccccc3)cc2)s1 | MCF7 | MTT | 2.5 µM |  | viability | 6.21%
S=C(Nc1ccccc1)Nc1ccc(Oc2nnc(-c3ccc(Cl)cc3)c3ccccc23)cc1 | MCF7 | MTT | 5 µM |  | cell death | 97.3%
COc1cc2c3c(n(CCCn4ccnc4)c(=O)c2cc1OC)-c1nc2c(cc1C3=O)OCO2 | AMO1 | MTS |  | 72 h | IC50 | 804 nM
CC(=NNC(N)=S)c1ccc(Nc2nnc(-c3ccc(Cl)cc3)c3ccccc23)cc1 | MCF7 | MTT | 1.25 µM |  | cell death | 94.5%

Compound | cell line | technique | concentration | time | measurement | value
O=C(NO)c1ccc(CNc2nc3cccc(-c4ccc5c(c4)OCO5)n3n2)cc1 | SW-620 | SRB |  |  | GI50 | 450 nM
C[C@@H]1CC[C@@H]([C@@](O)(CNCc2ccccc2)COCc2ccc(F)cc2)[C@H](OCc2ccc(F)cc2)C1 | MCF7 | MTT | 30 µM | 72 h | inhibition | 100%
CC(=NNC(=O)c1ccccc1Cl)c1ccc(Nc2nnc(-c3ccc(Cl)cc3)c3ccccc23)cc1 | MCF7 | MTT | 5 µM | 24 h | viability | 8.28%
C=CC(=O)NC1CCN(c2ncc3ncnc(Nc4ccc(Oc5ccc6c(c5)ncn6C)c(C)c4)c3n2)CC1 | NCI-H441 |  |  |  | EC50 | 693 nM
CC1(C)CCC2(CC1)N[C@@H](C(=O)N[C@@H]1CC[C@@H](C(N)=O)OC1)[C@H](c1ccnc(Cl)c1F)[C@]21C(=O)Nc2cc(Cl)ccc21 | SJSA-1 | resazurin |  | 72 h | IC50 | 115 nM
CC(=NNC(=O)c1ccccc1Br)c1ccc(Nc2nnc(-c3ccc(Cl)cc3)c3ccccc23)cc1 | MCF7 | MTT | 1.25 µM | 24 h | viability | 31.3%
COc1cc2c3c(n(CCCN4CCOCC4)c(=O)c2cc1OC)-c1nc2c(cc1C3=O)OCO2 | THP-1 | MTS |  | 72 h | IC50 | 1320 nM
CC(=NNC(=O)c1ccc(N)cc1)c1ccc(Nc2nnc(-c3ccc(Cl)cc3)c3ccccc23)cc1 | MCF7 | MTT | 0.625 µM |  | cell death | 56%
C[C@@H]1CC[C@@H]([C@](C)(O)Cn2cnc3ccccc32)[C@H](OCc2ccccc2)C1 | MCF7 | MTT | 30 µM | 72 h | inhibition | 98.3%
CC(=O)Nc1ccc(/C(C)=N/N=c2\sc(C(C)=O)nn2-c2ccc(C)cc2)cc1 | MCF7 | MTT | 0.625 µM |  | viability | 86.4%
C[C@@H]1CC[C@@H]([C@](O)(CNCc2ccccc2)COCc2ccccc2)[C@H](OCc2ccccc2)C1 | MCF7 | MTT | 10 µM | 72 h | inhibition | 84.1%
CCOC(=O)c1nn(-c2cccc(Cl)c2)/c(=N/N=C(\C)c2ccc(NC(=O)c3ccc(Cl)cc3)cc2)s1 | MCF7 | MTT | 0.156 µM |  | viability | 21.9%
CCN1[C@@H](C(=O)NC23CCC(C(=O)O)(CC2)CC3)[C@H](c2cccc(Cl)c2F)[C@]2(C(=O)Nc3cc(Cl)ccc32)C12CCCCC2 | SJSA-1 | resazurin |  | 72 h | GI50 | 89 nM
COc1ccc(CNC[C@](O)(COCc2ccc(F)cc2)[C@@H]2CC[C@@H](C)C[C@H]2OCc2ccc(F)cc2)cc1 | MCF7 | MTT | 30 µM | 72 h | inhibition | 98.4%
CC(=O)Nc1ccc(Oc2nnc(-c3ccc(Cl)cc3)c3ccccc23)cc1 | MCF7 | MTT | 10 µM | 24 h | viability | 5.75%
